In ChEMBL document CHEMBL1128301, “Cephalosporin derivatives of doxorubicin as prodrugs for activation by monoclonal antibody-beta-lactamase conjugates” (J Med Chem, 1995):

Columns and labels:
[1] = target: Beta-lactamase (Enterobacter cloacae) (UniProt P05364); assay: The kinetic constant(kcat) value as spectrophotometrically by using Enterobacter cloacae P99 beta-lactamase (ECIbL) enzyme as catalyst
In short: (§1)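 Spectrophotometric hydrolysis at 23 °C in PBS with 12.5 μg/mL BSA. EClbL was used at 0.1 μg/mL; BCbL and ECbL at 1.0 μg/mL. […] Initial velocities were linear over 1 min.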

[2] = target: Beta-lactamase TEM (Escherichia coli) (UniProt P62593); assay: The kinetic constant(kcat) value as spectrophotometrically by using Escherichia coli TEM-1 beta-lactamase (ECbL) enzyme as catalyst; in short: as §1
Sequence of Beta-lactamase TEM (Escherichia coli) (P62593 whole entry): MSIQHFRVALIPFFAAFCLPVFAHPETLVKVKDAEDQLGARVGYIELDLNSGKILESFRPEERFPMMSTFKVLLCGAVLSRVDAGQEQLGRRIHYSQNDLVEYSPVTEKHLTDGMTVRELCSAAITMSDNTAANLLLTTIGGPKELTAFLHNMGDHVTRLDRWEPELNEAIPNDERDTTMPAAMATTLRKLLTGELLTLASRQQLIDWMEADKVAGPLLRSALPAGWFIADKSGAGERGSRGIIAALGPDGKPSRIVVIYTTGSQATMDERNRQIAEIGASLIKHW

[3] = target: T1, Metallo-beta-lactamase type 2 (Bacillus cereus) (UniProt P14488); assay: The kinetic constant(kcat) value as spectrophotometrically by using Bacillus cereus beta-lactamase (BCbL) enzyme as catalyst; in short: as §1
T1 sequence (whole entry): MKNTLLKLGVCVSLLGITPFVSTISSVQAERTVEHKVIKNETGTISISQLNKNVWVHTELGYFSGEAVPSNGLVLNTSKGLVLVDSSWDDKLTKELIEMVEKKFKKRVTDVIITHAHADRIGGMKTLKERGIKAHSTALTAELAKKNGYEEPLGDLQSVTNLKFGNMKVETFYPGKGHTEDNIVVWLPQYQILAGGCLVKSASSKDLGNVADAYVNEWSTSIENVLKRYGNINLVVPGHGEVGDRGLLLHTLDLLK

Sequence of Beta-lactamase (Enterobacter cloacae) (P05364 21-381 limits assumed): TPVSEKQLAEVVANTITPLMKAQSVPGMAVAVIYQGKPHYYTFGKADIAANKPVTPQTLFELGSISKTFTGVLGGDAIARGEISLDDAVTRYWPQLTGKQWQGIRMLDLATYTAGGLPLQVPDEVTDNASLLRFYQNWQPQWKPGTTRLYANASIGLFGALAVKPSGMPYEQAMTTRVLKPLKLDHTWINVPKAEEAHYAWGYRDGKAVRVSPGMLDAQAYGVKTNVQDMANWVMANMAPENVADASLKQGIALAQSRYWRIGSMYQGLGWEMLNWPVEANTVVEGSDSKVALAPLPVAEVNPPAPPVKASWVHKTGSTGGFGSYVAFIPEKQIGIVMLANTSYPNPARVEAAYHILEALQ

k cat [1]: 210 s⁻¹
k cat [2]: 2.8 s⁻¹
k cat [3]: 6.6 s⁻¹
SMILES: COc1cccc2c1C(=O)c1c(O)c3c(c(O)c1C2=O)C[C@@](O)(C(=O)CO)C[C@@H]3OC1CC(NC(=O)OCC2=C(C(=O)O)N3C(=O)[C@@H](NC(=O)CCCC(=O)O)[C@H]3SC2)C(O)C(C)O1 (stereo partly drawn)
